Legend:
[1] = system: human neutrophils, monocytes and lymphocytes; format: cell-based
[2] = system: lung cell populations of TDM-challenged C57BL/6 mice; assay: In vivo cellular specificity of cFLFLFK-PEG12-Cy3 in TDM-challenged mouse lung; conditions: 50 µg i.v., 4 h circulation, 5 days after TDM; flow cytometry, n=3
Procedure, shortened: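 Female C57BL/6 mice (8 weeks, 18–20 g) received 100 µg TDM i.v. Five days later they got 50 µg Cy3-labelled test compound i.v. (n=3) or PBS (n=2). Lungs were digested 4 h later, and cells (2×10^6/mL in HBSS+) were live/dead stained 30 min on ice. They were blocked 30 min (40% mouse serum), plated at 1×10^6/well and mAb-stained. Flow cytometry acquired 100,000 live events. Gated populations were CD11b+Ly6G+, CD3+, CD11c+CD11b-, CD11b+CD11c+, CD11b+CD11c- and marker-negative. Each population's share of total Cy3 signal was pooled across mice.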

[3] = system: C57BL/6 mouse lung; assay: TDM-induced lung granulomatous inflammation in mice; format: in vivo
Procedure, shortened: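 TDM was given via tail vein as an oil-in-water emulsion (100 µL, 100 µg), or vehicle alone. Day-5 lungs were H&E-stained for light microscopy (histology mice 6 weeks old). Flow cytometry used five TDM-treated mice (female, 8 weeks) with live/dead staining and mAb gating: CD11b+Ly6G+ neutrophils, CD3+ lymphocytes, CD11c+CD11b- alveolar macrophages, CD11b+CD11c+ macrophages/dendritic cells, CD11b+CD11c- monocytes/immature macrophages. Values are percentages of all living cells.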

[4] = five TDM-administered mice, day 5

Substance | Cy3 MFI on neutrophils compared with monocytes and lymphocytes [1] | Dose dependence of binding to neutrophils, monocytes and lymphocytes [1] | Targeting of lymphocytes and other (antibody-negative) cells in the lung [2] | Lung histology (H&E) ([3]; 100 µg TDM i.v., day 5, versus vehicle emulsion) | Change in lung frequency of CD3+ lymphocytes ([3]; 100 µg TDM i.v., day 5, flow cytometry) | Frequency increase of lung neutrophils compared to vehicle-injected mice ([3]; 100 µg TDM i.v., day 5, flow cytometry, data not shown) | Percentage of alveolar macrophages relative to all living lung cells [3, 4] | Percentage of immature macrophages/monocytes relative to all living lung cells [3, 4] | Percentage of lymphocytes relative to all living lung cells [3, 4] | Percentage of macrophages/dendritic cells relative to all living lung cells [3, 4] | Percentage of neutrophils relative to all living lung cells [3, 4]
cFLFLFK-PEG12-Cy3 | significantly higher | Dose-dependent binding was observed on all cell types | not targeted | – | – | – | – | – | – | – | –
trehalose dimycolate [TDM] | – | – | – | patchy regions of granulomatous inflammation were observed | unchanged | 9.1% ± 6.4% | 6.3% ± 1.7% | 20.1% ± 3.1% | 10.7% ± 2.5% | 17.7% ± 7.7% | 9.2% ± 3.7%
